In ChEMBL document CHEMBL1131306, “Novel and specific respiratory syncytial virus inhibitors that target virus fusion” (J Med Chem, 1998):
pIC50: −log10 of the molar value.

Key:
Format in all cases: functional, organism-based
Human alphaherpesvirus 1 = assay: Inhibitory concentration was evaluated against herpes simplex 1,strain patton.
Outline: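 HSV-1 strain Patton in African green monkey kidney (Vero) cells, seeded 4 × 10^4/well on day 0. Compound added day 1 as 10 two-fold dilutions, at least in duplicate, then virus added. Growth measured by ELISA 28 h post-infection. IC50 = 50% growth inhibition, averaged; repeated in two different weeks, retested if over 2-fold apart.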

Human betaherpesvirus 5 = assay: Inhibitory concentration was evaluated against human cytomegalovirus (HCMV),strain Ad169.
Outline: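 HCMV Ad169 engineered to encode β-glucuronidase. Human foreskin fibroblasts seeded 4 × 10^4/well on day 0. Compound added day 1 as 10 two-fold dilutions, each at least in duplicate, then virus added. Growth read as β-glucuronidase in culture on day 4. IC50 averaged; each compound run at least twice in different weeks, retested if IC50s differed over 2-fold.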

Human orthopneumovirus = assay: Inhibitory concentration was evaluated against human respiratory syncytial virus,(HRSV) strain A2.
Outline: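 HRSV strain A2 (160 PFU/well) on human foreskin fibroblasts seeded 4 × 10^4/well day 0. Compound added day 1, serially diluted 2-fold over 10 concentrations, at least in duplicate. After 4 days at 37 °C, virus growth quantified by ELISA. IC50 = 50% growth inhibition, averaged; tested in two separate weeks, retested if values differed over 2-fold.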

SMILES | pIC50 (Human alphaherpesvirus 1) | pIC50 (Human betaherpesvirus 5) | pIC50 (Human orthopneumovirus)
CCCN(CCC)S(=O)(=O)c1cccc(Nc2nc(Nc3cccc(S(=O)(=O)N(CCC)CCC)c3)nc(Nc3ccc(-c4ccc(Nc5nc(Nc6cccc(S(=O)(=O)N(CCC)CCC)c6)nc(Nc6cccc(S(=O)(=O)N(CCC)CCC)c6)n5)cc4S(=O)(=O)O)c(S(=O)(=O)O)c3)n2)c1 | < 4.60 | < 4.60 | < 4.60
O=S(=O)(O)c1cc(Nc2nc(Nc3cccc(S(=O)(=O)N(CCO)CCO)c3)nc(Nc3cccc(S(=O)(=O)N(CCO)CCO)c3)n2)ccc1-c1ccc(Nc2nc(Nc3cccc(S(=O)(=O)N(CCO)CCO)c3)nc(Nc3cccc(S(=O)(=O)N(CCO)CCO)c3)n2)cc1S(=O)(=O)O | 4.83 | 5.64 | 7.05
COC(=O)c1cc(Nc2nc(Nc3cccc(S(=O)(=O)N(CCC(N)=O)CCC(N)=O)c3)nc(Nc3cccc(S(=O)(=O)N(CCC(N)=O)CCC(N)=O)c3)n2)ccc1-c1ccc(Nc2nc(Nc3cccc(S(=O)(=O)N(CCC(N)=O)CCC(N)=O)c3)nc(Nc3cccc(S(=O)(=O)N(CCC(N)=O)CCC(N)=O)c3)n2)cc1C(=O)OC | – | < 4.60 | < 4.60
NC(=O)CCN(CCC(N)=O)S(=O)(=O)c1ccc(Nc2nc(Nc3ccc(S(=O)(=O)N(CCC(N)=O)CCC(N)=O)cc3)nc(Nc3ccc(-c4ccc(Nc5nc(Nc6ccc(S(=O)(=O)N(CCC(N)=O)CCC(N)=O)cc6)nc(Nc6ccc(S(=O)(=O)N(CCC(N)=O)CCC(N)=O)cc6)n5)cc4S(=O)(=O)O)c(S(=O)(=O)O)c3)n2)cc1 | 4.75 | 4.83 | 5.54
NC(=O)CCN(CCC(N)=O)C(=O)c1cccc(Nc2nc(Nc3cccc(C(=O)N(CCC(N)=O)CCC(N)=O)c3)nc(Nc3ccc(-c4ccc(Nc5nc(Nc6cccc(C(=O)N(CCC(N)=O)CCC(N)=O)c6)nc(Nc6cccc(C(=O)N(CCC(N)=O)CCC(N)=O)c6)n5)cc4S(=O)(=O)O)c(S(=O)(=O)O)c3)n2)c1 | – | – | < 4.60
NC(=O)CCN(CCC(N)=O)S(=O)(=O)c1cccc(Nc2nc(Nc3cccc(S(=O)(=O)N(CCC(N)=O)CCC(N)=O)c3)nc(Nc3ccc(/C=C/c4ccc(Nc5nc(Nc6cccc(S(=O)(=O)N(CCC(N)=O)CCC(N)=O)c6)nc(Nc6cccc(S(=O)(=O)N(CCC(N)=O)CCC(N)=O)c6)n5)cc4S(=O)(=O)O)c(S(=O)(=O)O)c3)n2)c1 | 5.26 | < 4.60 | 6.82
NC(=O)CCNS(=O)(=O)c1cccc(Nc2nc(Nc3cccc(S(=O)(=O)NCCC(N)=O)c3)nc(Nc3ccc(-c4ccc(Nc5nc(Nc6cccc(S(=O)(=O)NCCC(N)=O)c6)nc(Nc6cccc(S(=O)(=O)NCCC(N)=O)c6)n5)cc4S(=O)(=O)O)c(S(=O)(=O)O)c3)n2)c1 | < 4.60 | 5.92 | 6.62
Cc1ccc(S(=O)(=O)N(CCC(N)=O)CCC(N)=O)cc1Nc1nc(Nc2ccc(-c3ccc(Nc4nc(Nc5cc(S(=O)(=O)N(CCC(N)=O)CCC(N)=O)ccc5C)nc(Nc5cc(S(=O)(=O)N(CCC(N)=O)CCC(N)=O)ccc5C)n4)cc3S(=O)(=O)O)c(S(=O)(=O)O)c2)nc(Nc2cc(S(=O)(=O)N(CCC(N)=O)CCC(N)=O)ccc2C)n1 | – | – | < 4.60
Cc1cc(-c2ccc(Nc3nc(Nc4cccc(S(=O)(=O)N(CCC(N)=O)CCC(N)=O)c4)nc(Nc4cccc(S(=O)(=O)N(CCC(N)=O)CCC(N)=O)c4)n3)c(C)c2)ccc1Nc1nc(Nc2cccc(S(=O)(=O)N(CCC(N)=O)CCC(N)=O)c2)nc(Nc2cccc(S(=O)(=O)N(CCC(N)=O)CCC(N)=O)c2)n1 | 4.60 | < 4.60 | < 4.60
Cc1cc(-c2cc(C)c(Nc3nc(Nc4cccc(S(=O)(=O)N(CCC(N)=O)CCC(N)=O)c4)nc(Nc4cccc(S(=O)(=O)N(CCC(N)=O)CCC(N)=O)c4)n3)cc2S(=O)(=O)O)c(S(=O)(=O)O)cc1Nc1nc(Nc2cccc(S(=O)(=O)N(CCC(N)=O)CCC(N)=O)c2)nc(Nc2cccc(S(=O)(=O)N(CCC(N)=O)CCC(N)=O)c2)n1 | 4.70 | 4.69 | 6.60
NC(=O)CCN(CCC(N)=O)S(=O)(=O)c1cccc(Nc2nc(Nc3cccc(S(=O)(=O)N(CCC(N)=O)CCC(N)=O)c3)nc(Nc3ccc(-c4ccc(Nc5nc(Nc6cccc(S(=O)(=O)N(CCC(N)=O)CCC(N)=O)c6)nc(Nc6cccc(S(=O)(=O)N(CCC(N)=O)CCC(N)=O)c6)n5)cc4S(=O)(=O)O)c(S(=O)(=O)O)c3)n2)c1 | < 4.60 | 4.73 | 7.30
NS(=O)(=O)c1cccc(Nc2nc(Nc3cccc(S(N)(=O)=O)c3)nc(Nc3ccc(-c4ccc(Nc5nc(Nc6cccc(S(N)(=O)=O)c6)nc(Nc6cccc(S(N)(=O)=O)c6)n5)cc4S(=O)(=O)O)c(S(=O)(=O)O)c3)n2)c1 | 5.06 | 5.92 | 5.77
NC(=O)CCN(CCC(N)=O)S(=O)(=O)c1cccc(Nc2nc(Nc3cccc(S(=O)(=O)N(CCC(N)=O)CCC(N)=O)c3)nc(Nc3ccc(-c4ccc(Nc5nc(Nc6cccc(S(=O)(=O)N(CCC(N)=O)CCC(N)=O)c6)nc(Nc6cccc(S(=O)(=O)N(CCC(N)=O)CCC(N)=O)c6)n5)cc4CO)c(CO)c3)n2)c1 | < 4.60 | < 4.60 | < 4.60
NC(=O)CCN(CCC(N)=O)S(=O)(=O)c1cccc(Nc2nc(Nc3cccc(S(=O)(=O)N(CCC(N)=O)CCC(N)=O)c3)nc(Nc3ccc(-c4ccc(Nc5nc(Nc6cccc(S(=O)(=O)N(CCC(N)=O)CCC(N)=O)c6)nc(Nc6cccc(S(=O)(=O)N(CCC(N)=O)CCC(N)=O)c6)n5)cc4C(=O)O)c(C(=O)O)c3)n2)c1 | 5.12 | 6.05 | 6.46
NC(=O)CCN(CCC(N)=O)S(=O)(=O)c1cccc(Nc2nc(Nc3cccc(S(=O)(=O)N(CCC(N)=O)CCC(N)=O)c3)nc(Nc3ccc(CCc4ccc(Nc5nc(Nc6cccc(S(=O)(=O)N(CCC(N)=O)CCC(N)=O)c6)nc(Nc6cccc(S(=O)(=O)N(CCC(N)=O)CCC(N)=O)c6)n5)cc4S(=O)(=O)O)c(S(=O)(=O)O)c3)n2)c1 | – | < 4.60 | 4.65
